Compound activity from PubChem BioAssay.
Shown are actives, neighbours in structure and some others; about 2.3% of the full set was active somewhere.
RBBP9 inhibitor – blocks human serine hydrolase RBBP9; actives 0.2% (n = 220,000); inhibition, % at 7.94 µM; recombinant RBBP9, FP-Rh probe fluorescence polarization; O75884;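 active means inhibition above the campaign mean of all tested compounds plus 3 SD, cut at about 14% in these data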;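 further: plate controls were DMSO wells with RBBP9 for no effect and wells lacking RBBP9 protein for full effect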
Target sequence (O75884 whole entry, looked up): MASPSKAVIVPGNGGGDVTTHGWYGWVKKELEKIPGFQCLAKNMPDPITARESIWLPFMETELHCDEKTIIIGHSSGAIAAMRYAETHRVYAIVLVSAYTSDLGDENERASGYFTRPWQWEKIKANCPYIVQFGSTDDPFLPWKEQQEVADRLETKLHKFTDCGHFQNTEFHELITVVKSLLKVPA
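System: RBBP9 protein / Quantity: 2.5 µM RBBP9 dispensing solution, before mixing / Also added: Serine-hydrolase probe FP-Rh, 375 nM pre-mixing / Dosing: 7.94 µM single dose, 0.794% DMSO / Timing: enzyme-compound preincubation 30 min, then probe labeling 45 min, 25 °C / Signal: FP readout at 525/598 nm / Controls: DMSO-treated enzyme wells and wells lacking RBBP9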
PRMT1 FP inh – inhibitors of human PRMT1 | AID 652257 | recombinant PRMT1, activity-based probe fluorescence polarization | actives 1.3% (n = 370,000) | inhibition, % at 2.79 µM | Q99873;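 active means inhibition above about 21% made by adding two undisclosed values, limit read from the data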
Target sequence (Q99873 whole entry, looked up): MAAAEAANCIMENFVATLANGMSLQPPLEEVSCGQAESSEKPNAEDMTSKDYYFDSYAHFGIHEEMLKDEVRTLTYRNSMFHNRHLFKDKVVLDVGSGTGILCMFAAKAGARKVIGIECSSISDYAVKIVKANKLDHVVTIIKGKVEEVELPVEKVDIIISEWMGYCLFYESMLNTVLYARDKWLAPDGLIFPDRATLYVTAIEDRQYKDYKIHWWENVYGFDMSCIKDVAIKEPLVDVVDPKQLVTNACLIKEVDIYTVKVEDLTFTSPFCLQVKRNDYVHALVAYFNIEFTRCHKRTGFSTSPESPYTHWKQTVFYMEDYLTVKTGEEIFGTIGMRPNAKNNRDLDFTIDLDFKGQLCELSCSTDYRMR
PME-1 primary – PME-1 (human) inhibition; Q9Y570; recombinant PME-1, FP-Rh probe fluorescence polarization; inhibition, % at 5.9 µM; actives 0.53% (n = 320,000); AID 2130;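 active means inhibition above the campaign mean of all compounds plus 3 SD, cut at about 26% in these data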;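 further: competitive labeling of PME-1 active site by serine hydrolase directed probe; 0% = PME-1 with DMSO and 100% = wells lacking PME-1 enzyme; inhibitors block probe labeling so polarization falls and inhibition rises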
Fam108B counter – counter-screen for RBBP9 inhibitors: inhibitors of mouse Fam108B | recombinant Fam108B, FP-Rh probe fluorescence polarization | inhibition, % at 9.51 µM | actives 0.33% (n = 300,000);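 active means inhibition above the screen mean inhibition plus 3 SD, computed separately per campaign, cut at about 18% in these data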;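 further: inhibitors lower polarization as less probe binds the enzyme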
PAD4 FP inh – blocks human protein arginine deiminase 4; Q9UM07; recombinant PAD4, RCA probe fluorescence polarization; inhibition, % at 6.36 µM; actives 0.41% (n = 330,000); AID 485272;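 active means percent inhibition above a cutoff equal to the mean of all tested compounds plus 3 SD, cut at about 15% in these data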;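 further: 0% = PAD4 with RCA probe and DMSO and 100% = probe without PAD4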
GSTO1 inh – blocks human GSTO1 in RBBP9 counter-screen; P78417; recombinant GSTO1, activity-based probe fluorescence polarization; inhibition, % at 5.96 µM; actives 1.1% (n = 300,000); AID 1974;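 active means inhibition above the campaign mean inhibition plus 3 SD, cut at about 35% in these data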;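 further: 0% = GSTO1-1 with DMSO and 100% = wells lacking GSTO1-1 enzyme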
The depositor's hits bear a star; nt = no result given.

SMILES | RBBP9 inhibitor | PRMT1 FP inh | PME-1 primary | Fam108B counter | PAD4 FP inh | GSTO1 inh
Cc1ccc2[nH]c3c(=O)n(CC(=O)NCc4ccco4)ncc3c2c1 | nt | 0 | -18 | -13 | -1 | 36*
NC(=O)c1nsc(C(=O)N(CC(=O)NC2CCCCC2)c2cccc(F)c2)c1N | nt | -3 | -8 | -3 | -6 | -4
COc1cc(C(=O)N(Cc2ccccn2)CC2CCCO2)cc(OC)c1OC (centres undefined) | 3 | 1 | 0 | 0 | 1 | -6
COc1cc(NC(=O)Nc2ccc3c(c2)OCO3)cc(OC)c1OC | -3 | -4 | -5 | 6 | -3 | 3
COc1ccc(-c2cc3nc4ccccc4n3c(N)c2C#N)cc1 | -6 | -1 | -7 | 7 | -5 | 38*
CCOC(=O)C(C)(C)N(Cc1ccc(Cl)cc1)S(=O)(=O)c1ccc(Cl)c([N+](=O)[O-])c1 | 6 | nt | 0 | 2 | 1 | 65*
COc1ccc(C2=NN(c3nc(-c4ccccc4)c(CC(=O)O)s3)C(c3ccco3)C2)cc1 (centres undefined) | -1 | 22* | -9 | 2 | -27 | -18
Cn1c(C(=O)OC(C(=O)NC(C)(C)C)c2cccnc2)cc2sccc21 (centres undefined) | -3 | -2 | -1 | -3 | 0 | 4
O=C1CC(N2CCC(c3nc4ccccc4s3)CC2)C(=O)N1Cc1ccccc1 (centres undefined) | -4 | 24* | 5 | 0 | 0 | 3
COc1cccc2c1C(=O)c1c(O)c3c(c(O)c1C2=O)C[C@@](O)(C(=O)CO)C[C@@H]3OC1CC(N)C(O)C(C)O1 (some centres undefined) | nt | 141* | nt | nt | nt | nt
Cc1ccc(-c2nc(Nc3ccccc3)n[nH]2)cc1 | 0 | -1 | 41* | 0 | 7 | -5
CCN(CC)CCCC1(CN)OCCc2ccccc21 (centres undefined) | -4 | 1 | 4 | 3 | -1 | -1
Nc1[nH]c(N=NC(=O)c2ccc(Cl)cc2)c2ccccc12 | -8 | 0 | -7 | -3 | -4 | -1
O=[N+]([O-])c1ccc(Cl)cc1Sc1nc2ccccc2o1 | 3 | 2 | 8 | 1 | 4 | 5
COc1ccc(C(CCN2CCOCC2)c2c(O)cc(OC)cc2OC)cc1 (centres undefined) | nt | 5 | -2 | 3 | -1 | 4
COc1ccccc1NS(=O)(=O)c1cc(NC(=O)c2cccs2)ccc1N1CCCC1 | -16 | 23* | -14 | 7 | -4 | -9
Clc1ccc(CSc2ncn(-c3ccccc3)n2)cc1 | -1 | 0 | 17 | 1 | 3 | 3
Cc1cc(C)nc(Nc2nc(=O)c3ccccc3s2)n1 | -5 | 44* | 2 | 0 | 9 | 13
COc1ccc(/C=C2/C(=O)N=C3SCCN32)cc1 | -9 | 6 | 3 | 0 | -2 | 1
COC(=O)c1cccc(C#CC(NP(=O)(c2ccccc2)c2ccccc2)c2ccccc2)c1 (centres undefined) | nt | 0 | 31* | -1 | -1 | 5
COc1c2occc2c(OC)c2c(=O)cc(C(F)(F)F)oc12 | -8 | -1 | 8 | -1 | 0 | 12
CC(C)(C)NC(=O)C(c1cccs1)N(Cc1ccc(F)cc1)C(=O)c1csnn1 (centres undefined) | -6 | 1 | -6 | -3 | 2 | -1
C=CCNC(=O)C1CC(=O)N(c2ccc(OCC(=O)Nc3ccc(Cl)c(C(F)(F)F)c3)cc2)C1 (centres undefined) | 0 | 0 | 3 | -15 | -4 | 1
O=C(c1cc(-c2cccc(O)c2)on1)N1CCN(C(c2ccccc2)c2ccccc2)CC1 | -28 | -1 | -52 | -30 | 0 | -9
COc1ccc(Cl)cc1NC(=O)CN1CCC(NC(=O)C2CC2)CC1 | nt | 2 | -6 | -3 | 1 | 6
SMILES | RBBP9 inhibitor | PRMT1 FP inh | PME-1 primary | Fam108B counter | PAD4 FP inh | GSTO1 inh
O=C(Nc1c(-c2ccccc2)nc2ncccn12)c1cc2ccccc2oc1=O | -6 | 0 | 4 | 9 | 2 | 3
O=C(O)c1cc(NN=C2c3ccccc3-c3ccccc32)ccc1Cl | nt | 6 | 35* | 7 | 1 | 10
COC(=O)C1=C(C)N(CCCC(=O)O)C(=O)NC1c1cc2c(cc1[N+](=O)[O-])OCO2 (centres undefined) | -1 | 27* | -4 | 7 | -9 | -14
Cc1ccc(S(=O)(=O)c2ccc([N+](=O)[O-])o2)cc1 | nt | 76* | nt | nt | nt | nt
O=[N+]([O-])c1cccc(-c2n[nH]c(=S)n2-c2ccccc2)c1 | -6 | nt | 0 | -1 | 1 | -1
O=C(Nc1ccc([N+](=O)[O-])cc1)Nc1ccc2c(c1)OCCO2 | -2 | 5 | 12 | 4 | -10 | -10
CN1C(=O)c2cccc3c(S(=O)(=O)NCc4ccco4)ccc1c23 | -7 | 22* | 7 | -4 | 0 | 1
Cn1ccnc1SCC(=O)Nc1sccc1C#N | 0 | 22* | -9 | -1 | -2 | 8
O=c1c2ccccc2c(-c2cccc(C(F)(F)F)c2)nn1-c1ccccc1 | 3 | -1 | -5 | 0 | -2 | -5
CN(/N=C\c1ccc(O)c(O)c1)c1nc(-c2ccccc2)cc(-c2ccccc2)n1 | -3 | -1 | 22 | 21* | 3 | -8
O=C(CCl)Nc1cccc(S(=O)(=O)N2CCCCCC2)c1 | -5 | -2 | -7 | 3 | 3 | 91*
COc1ccc(/C=C/C(=O)c2cc(Br)ccc2O)cc1OC | -3 | 6 | 0 | -3 | -1 | 8
Cc1nnc(SCC(=O)Nc2sccc2C#N)s1 | nt | 9 | -3 | 5 | -1 | 23
N#CC1=C(S)N=C(N)C(c2nc(-c3ccccc3)cs2)C12CCCC2 (centres undefined) | -9 | 33* | -9 | -5 | -21 | -11
N#Cc1c(NC(=O)CSc2ncc(-c3ccccc3)n2CC2CCCO2)sc2c1CCCC2 (centres undefined) | -6 | -2 | -6 | -3 | -3 | -13
CC1=C(SCc2ccccc2)C(=O)c2ccccc2C1=O | nt | 66* | nt | nt | nt | nt
COc1ccc(NC(=S)NC23CC4CC(CC(C4)C2)C3)cc1OC | nt | 1 | 6 | 2 | -7 | 0
Cc1ccoc1C(=O)NCCCNC(=O)c1occc1C | 1 | 3 | -2 | 4 | -14 | 35*
CC(OC(=O)CC1CCCCC1)C(=O)Nc1cccc(C#N)c1 (centres undefined) | nt | 4 | -5 | -2 | -1 | -6
CNC(=S)N1CCN(C(c2ccccc2)c2ccccc2)CC1 | -9 | 4 | -1 | -2 | -3 | 1
Cc1ccsc1/C=N/NC(=O)c1ccc([N+](=O)[O-])cc1 | -5 | 0 | 4 | 2 | 6 | -8
CCOC(=O)c1sc2nc(CC(=O)OC)nc(NCc3ccco3)c2c1C | 1 | 22* | nt | nt | nt | nt
N#C/C(C(=O)Nc1ccc(Cl)cc1)=C(/S)Nc1ccccc1 | nt | 91* | 8 | 6 | 1 | 52*
